Data reported in ChEMBL document CHEMBL4351000, “Inhibitory selectivity among class I HDACs has a major impact on inflammatory gene expression in macrophages” (Eur J Med Chem, 2019).
The source made the active and inactive calls. The rule behind the calls is not given here.

Experiments:
[1] = biological target: T1, Histone deacetylase 1/2 (Mus musculus) (UniProt O09106+P70288); test: Inhibition of HDAC1/2 in LPS/IFNgamma-stimulated mouse RAW264.7 cells assessed as upregulation of IL-6 gene expression at pretreated for 16 hrs followed by LPS stimulation and measured after 4 hrs by RT-qPCR analysis; assay type: cell-based
T1 sequence (O09106 whole entry, looked up): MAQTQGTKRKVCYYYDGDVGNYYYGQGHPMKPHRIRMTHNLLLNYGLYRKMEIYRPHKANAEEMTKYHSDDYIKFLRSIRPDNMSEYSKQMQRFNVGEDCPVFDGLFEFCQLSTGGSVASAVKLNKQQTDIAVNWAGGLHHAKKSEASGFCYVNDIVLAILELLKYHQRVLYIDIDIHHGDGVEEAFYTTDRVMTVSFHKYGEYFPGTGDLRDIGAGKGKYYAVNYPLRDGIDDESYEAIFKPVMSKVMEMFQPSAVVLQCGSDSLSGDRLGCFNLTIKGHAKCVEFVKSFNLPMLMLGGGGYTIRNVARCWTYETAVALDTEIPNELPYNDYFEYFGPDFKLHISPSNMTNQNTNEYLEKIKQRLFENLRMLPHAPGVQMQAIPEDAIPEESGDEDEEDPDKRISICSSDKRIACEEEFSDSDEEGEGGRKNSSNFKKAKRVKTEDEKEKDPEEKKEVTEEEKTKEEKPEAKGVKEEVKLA
T1 sequence (P70288 whole entry, looked up): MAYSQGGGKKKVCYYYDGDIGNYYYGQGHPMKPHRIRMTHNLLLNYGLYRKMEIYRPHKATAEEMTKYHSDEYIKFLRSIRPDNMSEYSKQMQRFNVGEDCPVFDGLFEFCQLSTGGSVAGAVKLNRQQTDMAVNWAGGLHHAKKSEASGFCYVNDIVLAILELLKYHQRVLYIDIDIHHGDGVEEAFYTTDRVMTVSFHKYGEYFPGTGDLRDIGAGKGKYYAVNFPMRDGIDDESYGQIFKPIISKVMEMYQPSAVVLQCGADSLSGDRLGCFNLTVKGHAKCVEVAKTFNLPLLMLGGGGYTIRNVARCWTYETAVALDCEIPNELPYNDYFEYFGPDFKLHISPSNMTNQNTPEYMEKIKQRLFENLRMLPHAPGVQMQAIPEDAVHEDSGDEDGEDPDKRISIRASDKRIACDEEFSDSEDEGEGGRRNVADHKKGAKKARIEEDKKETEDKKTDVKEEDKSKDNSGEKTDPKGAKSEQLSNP
Outline: (§1)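 RAW264.7 cells were treated with inhibitor for 20 h in total, with LPS/IFNγ added for the final 4 h; vehicle was a proportional DMSO dilution. Cells were washed twice with DPBS, total RNA was isolated, and IL10, iNOS, IL6 and TNFα transcripts were quantified by RT-qPCR relative to vehicle. Mean ± SD of 2–3 independent experiments.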

[2] = biological target: T1, Histone deacetylase 1/2 (Mus musculus); test: Inhibition of HDAC1/2 in LPS/IFNgamma-stimulated mouse RAW264.7 cells assessed as upregulation of iNOS gene expression at pretreated for 16 hrs followed by LPS stimulation and measured after 4 hrs by RT-qPCR analysis; assay type: cell-based; outline: as §1
[3] = system: RAW264.7; test: Cytotoxicity against mouse RAW264.7 cells assessed as cell viability at 1 to 5 uM incubated for 24 hrs by MTS assay; assay type: cell-based; settings: raw264.7, 24 h
Outline: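 RAW264.7 macrophages (passage 5–16) were grown in DMEM GlutaMAX with 10% FBS at 37 °C and 5% CO₂, then seeded at 25,000 cells/cm². The next day, medium was replaced with inhibitor-containing medium for 24 h at 37 °C. MTS reagent was added for 2 h at 37 °C in the dark. Absorbance was read at 490 nm and expressed as % of control.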

[4] = biological target: Histone deacetylase 1 (Homo sapiens, UniProt Q13547); test: Inhibition of human recombinant C-terminal His/FLAG-tagged HDAC1 using Boc-Lys-(epsilon-Ac)-AMC as fluorogenic substrate incubated for 90 mins by fluorescence based assay
Sequence of Histone deacetylase 1 (Q13547 whole entry): as the sequence (O09106 whole entry, looked up) above, with K8R, E399D, D424E counted along it

[5] = species: Homo sapiens; test: Selectivity ratio of IC50 for human recombinant C-terminal His-tagged HDAC3/NCOR2 to IC50 for human recombinant C-terminal His/FLAG-tagged HDAC1
Outline: (§2)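 Fluorogenic assay using human recombinant HDAC1 (FLAG/His), HDAC2 (FLAG) or HDAC3/NcoR2 (His) in pH 8.0 Tris buffer with NaCl, KCl, MgCl₂, 0.01% Triton-X and 1 mg/mL BSA. Enzyme, inhibitor dilutions and Boc-Lys(ε-Ac)-AMC were incubated 90 min at 37 °C. Trypsin/200 μM vorinostat stop solution was added for 30 min, then fluorescence read (ex 370/em 460 nm). IC50s came from curve fits; the ratio is HDAC3 IC50 over HDAC2 or HDAC1 IC50.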

[6] = species: Homo sapiens; test: Selectivity ratio of IC50 for human recombinant C-terminal His-tagged HDAC3/NCOR2 to IC50 for human recombinant C-terminal FLAG-tagged HDAC2; outline: as §2
[7] = biological target: Histone deacetylase 3/Nuclear receptor corepressor 2 (HDAC3/NCoR2) (Homo sapiens, UniProt O15379); test: Inhibition of human recombinant C-terminal His-tagged HDAC3/NCOR2 using Boc-Lys-(epsilon-Ac)-AMC as fluorogenic substrate incubated for 90 mins by fluorescence based assay; assay type: protein-complex assay
Sequence of Histone deacetylase 3/Nuclear receptor corepressor 2 (HDAC3/NCoR2) (O15379 whole entry): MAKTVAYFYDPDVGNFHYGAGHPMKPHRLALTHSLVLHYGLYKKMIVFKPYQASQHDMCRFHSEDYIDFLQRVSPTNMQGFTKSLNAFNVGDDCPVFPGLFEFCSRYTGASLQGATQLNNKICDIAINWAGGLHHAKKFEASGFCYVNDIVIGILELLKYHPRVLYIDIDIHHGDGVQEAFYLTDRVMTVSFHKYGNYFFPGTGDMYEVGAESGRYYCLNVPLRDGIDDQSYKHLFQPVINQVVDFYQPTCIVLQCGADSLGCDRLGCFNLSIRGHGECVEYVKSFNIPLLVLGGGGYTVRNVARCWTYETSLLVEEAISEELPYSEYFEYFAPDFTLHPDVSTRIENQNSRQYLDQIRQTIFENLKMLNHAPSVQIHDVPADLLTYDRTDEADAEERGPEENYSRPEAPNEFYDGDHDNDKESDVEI
Sequence of Histone deacetylase 3/Nuclear receptor corepressor 2 (HDAC3/NCoR2) (Q9Y618 whole entry, further chain): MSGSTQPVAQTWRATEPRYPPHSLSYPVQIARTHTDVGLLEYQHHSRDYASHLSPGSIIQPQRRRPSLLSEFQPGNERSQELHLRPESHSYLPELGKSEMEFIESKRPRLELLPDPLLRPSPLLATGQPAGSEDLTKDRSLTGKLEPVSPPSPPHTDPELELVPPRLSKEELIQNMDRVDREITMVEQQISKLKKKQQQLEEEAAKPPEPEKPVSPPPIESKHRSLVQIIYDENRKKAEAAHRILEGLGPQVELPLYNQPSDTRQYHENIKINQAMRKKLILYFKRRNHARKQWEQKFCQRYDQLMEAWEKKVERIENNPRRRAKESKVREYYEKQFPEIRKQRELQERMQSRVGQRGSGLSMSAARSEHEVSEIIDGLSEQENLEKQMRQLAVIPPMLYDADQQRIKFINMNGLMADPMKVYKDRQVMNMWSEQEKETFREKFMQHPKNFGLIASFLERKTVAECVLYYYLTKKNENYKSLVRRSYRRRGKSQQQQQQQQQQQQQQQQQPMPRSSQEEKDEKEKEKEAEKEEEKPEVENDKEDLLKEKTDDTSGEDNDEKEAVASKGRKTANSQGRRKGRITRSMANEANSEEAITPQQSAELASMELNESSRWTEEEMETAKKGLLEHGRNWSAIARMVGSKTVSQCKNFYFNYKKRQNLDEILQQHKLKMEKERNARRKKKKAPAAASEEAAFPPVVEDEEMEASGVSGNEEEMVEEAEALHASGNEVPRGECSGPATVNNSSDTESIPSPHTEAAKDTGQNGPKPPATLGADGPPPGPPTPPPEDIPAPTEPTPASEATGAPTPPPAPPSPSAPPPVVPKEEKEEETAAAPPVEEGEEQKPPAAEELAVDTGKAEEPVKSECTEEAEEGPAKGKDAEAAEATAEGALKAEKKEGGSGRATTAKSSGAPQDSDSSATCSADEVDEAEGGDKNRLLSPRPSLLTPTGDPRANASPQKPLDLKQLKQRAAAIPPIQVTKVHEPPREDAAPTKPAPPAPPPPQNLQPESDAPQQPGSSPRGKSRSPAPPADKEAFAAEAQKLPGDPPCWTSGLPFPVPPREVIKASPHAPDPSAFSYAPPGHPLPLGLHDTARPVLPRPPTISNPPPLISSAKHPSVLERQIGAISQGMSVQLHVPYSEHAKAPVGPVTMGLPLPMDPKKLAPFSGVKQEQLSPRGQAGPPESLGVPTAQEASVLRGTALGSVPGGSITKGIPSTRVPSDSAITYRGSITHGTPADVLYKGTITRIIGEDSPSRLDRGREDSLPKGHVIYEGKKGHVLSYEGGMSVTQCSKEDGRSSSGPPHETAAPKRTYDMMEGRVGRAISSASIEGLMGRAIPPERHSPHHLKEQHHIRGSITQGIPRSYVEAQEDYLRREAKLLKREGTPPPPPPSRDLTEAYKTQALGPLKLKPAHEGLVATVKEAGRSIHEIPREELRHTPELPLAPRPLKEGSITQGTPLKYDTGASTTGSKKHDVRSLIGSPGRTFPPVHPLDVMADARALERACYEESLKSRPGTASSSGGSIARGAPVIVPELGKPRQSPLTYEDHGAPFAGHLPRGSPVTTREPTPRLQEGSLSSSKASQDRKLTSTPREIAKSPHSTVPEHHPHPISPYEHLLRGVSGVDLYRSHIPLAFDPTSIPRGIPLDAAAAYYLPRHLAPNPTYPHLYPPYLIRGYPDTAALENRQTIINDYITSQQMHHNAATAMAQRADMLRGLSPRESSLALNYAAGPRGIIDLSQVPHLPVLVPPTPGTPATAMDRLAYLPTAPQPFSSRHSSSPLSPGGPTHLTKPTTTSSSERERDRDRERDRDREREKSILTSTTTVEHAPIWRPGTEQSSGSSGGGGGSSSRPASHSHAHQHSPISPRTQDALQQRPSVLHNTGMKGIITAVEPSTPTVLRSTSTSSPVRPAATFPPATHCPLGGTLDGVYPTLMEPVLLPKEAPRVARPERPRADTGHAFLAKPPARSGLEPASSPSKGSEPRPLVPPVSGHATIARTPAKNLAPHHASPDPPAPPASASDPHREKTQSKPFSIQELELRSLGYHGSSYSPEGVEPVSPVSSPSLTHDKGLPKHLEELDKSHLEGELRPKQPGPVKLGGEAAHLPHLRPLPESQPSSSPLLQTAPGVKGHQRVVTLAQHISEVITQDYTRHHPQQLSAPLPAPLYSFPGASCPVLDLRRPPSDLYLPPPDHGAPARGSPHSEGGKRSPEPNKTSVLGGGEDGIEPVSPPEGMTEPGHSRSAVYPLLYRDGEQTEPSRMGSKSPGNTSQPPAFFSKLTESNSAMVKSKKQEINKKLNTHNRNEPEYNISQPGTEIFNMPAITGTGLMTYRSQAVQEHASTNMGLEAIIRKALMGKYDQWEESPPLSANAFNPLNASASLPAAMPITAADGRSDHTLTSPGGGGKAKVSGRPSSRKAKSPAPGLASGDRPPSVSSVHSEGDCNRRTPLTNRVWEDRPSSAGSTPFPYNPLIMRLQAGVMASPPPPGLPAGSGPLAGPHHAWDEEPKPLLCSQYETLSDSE

[8] = biological target: T1, Histone deacetylase 1/2 (Mus musculus); test: Inhibition of HDAC1/2 in LPS/IFNgamma-stimulated mouse RAW264.7 cells assessed as upregulation of TNF-alpha gene expression at pretreated for 16 hrs followed by LPS stimulation and measured after 4 hrs by RT-qPCR analysis; assay type: cell-based; outline: as §1
[9] = biological target: Histone deacetylase 2 (Homo sapiens, UniProt Q92769); test: Inhibition of human recombinant C-terminal FLAG-tagged HDAC2 using Boc-Lys-(epsilon-Ac)-AMC as fluorogenic substrate incubated for 90 mins by fluorescence based assay
Sequence of Histone deacetylase 2 (Q92769 whole entry): as the sequence (P70288 whole entry, looked up) above, with A289V, P477T, A480T counted along it

[10] = biological target: T1, Histone deacetylase 1/2 (Mus musculus); test: Inhibition of HDAC1/2 in LPS/IFNgamma-stimulated mouse RAW264.7 cells assessed as upregulation of IL-10 gene expression at pretreated for 16 hrs followed by LPS stimulation and measured after 4 hrs by RT-qPCR analysis; assay type: cell-based; outline: as §1
[11] = biological target: T1, Histone deacetylase 1/2 (Mus musculus); test: Inhibition of HDAC1/2 in LPS/IFNgamma-stimulated mouse RAW264.7 cells assessed as upregulation of iNOS gene expression at 1 to 5 uM pretreated for 16 hrs followed by LPS stimulation and measured after 4 hrs by RT-qPCR analysis; assay type: cell-based; outline: as §1
[12] = biological target: T1, Histone deacetylase 1/2 (Mus musculus); test: Inhibition of HDAC1/2 in LPS/IFNgamma-stimulated mouse RAW264.7 cells assessed as upregulation of IL-6 gene expression at 1 to 5 uM pretreated for 16 hrs followed by LPS stimulation and measured after 4 hrs by RT-qPCR analysis; assay type: cell-based; outline: as §1
[13] = biological target: T1, Histone deacetylase 1/2 (Mus musculus); test: Inhibition of HDAC1/2 in LPS/IFNgamma-stimulated mouse RAW264.7 cells assessed as upregulation of TNF-alpha gene expression at 1 to 5 uM pretreated for 16 hrs followed by LPS stimulation and measured after 4 hrs by RT-qPCR analysis; assay type: cell-based; outline: as §1
[14] = biological target: Histone deacetylase 1 (Mus musculus) (UniProt O09106); test: Inhibition of HDAC1 in LPS/IFNgamma-stimulated mouse RAW blue cells assessed as upregulation of NFkappaB transcriptional activity by measuring increase in SEAP activity at 1 to 5 uM pretreated for 16 hrs followed by LPS stimulation and measured after 4 hrs by quanti blue reagent-based reporter gene assay
Sequence of Histone deacetylase 1 (Mus musculus) (O09106 whole entry): as the sequence (O09106 whole entry, looked up) above
Outline: (§3)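 NF-κB SEAP reporter assay in RAW264.7-derived RAW-Blue cells (passage 4–14), seeded at about 550,000 cells/mL. Cells were pre-incubated with inhibitor for 16 h, then stimulated with 10 ng/mL LPS/IFNγ for 4 h. Supernatant was mixed 1:9 into QUANTI-Blue and incubated 3 h at 37 °C; absorbance was read at 650 nm as % of control. Mean ± SD of 3 independent experiments.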

[15] = biological target: T1, Histone deacetylase 1/2 (Mus musculus); test: Inhibition of HDAC1/2 in LPS/IFNgamma-stimulated mouse RAW264.7 cells assessed as upregulation of IL-10 gene expression at 1 to 5 uM pretreated for 16 hrs followed by LPS stimulation and measured after 4 hrs by RT-qPCR analysis; assay type: cell-based; outline: as §1
[16] = biological target: T2, Histone deacetylase 3 (Mus musculus) (UniProt O88895); test: Inhibition of HDAC3 in LPS/IFNgamma-stimulated mouse RAW264.7 cells assessed as iNOS gene expression at 1 uM pretreated for 16 hrs followed by LPS stimulation and measured after 4 hrs by RT-qPCR analysis; assay type: cell-based; outline: as §1
T2 sequence (whole entry): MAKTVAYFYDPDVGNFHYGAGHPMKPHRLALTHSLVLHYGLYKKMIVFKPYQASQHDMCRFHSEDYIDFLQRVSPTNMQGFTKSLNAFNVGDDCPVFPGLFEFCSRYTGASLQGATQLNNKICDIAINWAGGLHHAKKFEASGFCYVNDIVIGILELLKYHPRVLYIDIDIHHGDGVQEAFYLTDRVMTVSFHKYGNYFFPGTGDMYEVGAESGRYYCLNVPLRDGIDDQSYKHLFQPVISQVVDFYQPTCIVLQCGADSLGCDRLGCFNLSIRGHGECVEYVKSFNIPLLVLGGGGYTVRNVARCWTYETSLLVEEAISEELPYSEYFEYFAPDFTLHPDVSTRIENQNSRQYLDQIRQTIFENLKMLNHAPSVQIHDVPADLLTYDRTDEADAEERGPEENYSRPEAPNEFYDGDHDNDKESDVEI

[17] = biological target: T2, Histone deacetylase 3 (Mus musculus); test: Inhibition of HDAC3 in LPS/IFNgamma-stimulated mouse RAW blue cells assessed as NFkappaB transcriptional activity measured as SEAP activity at 1 to 5 uM pretreated for 16 hrs followed by LPS stimulation and measured after 4 hrs by quanti blue reagent-based reporter gene assay; outline: as §3
[18] = biological target: T2, Histone deacetylase 3 (Mus musculus); test: Inhibition of HDAC3 in LPS/IFNgamma-stimulated mouse RAW264.7 cells assessed as IL-6 gene expression at 1 uM pretreated for 16 hrs followed by LPS stimulation and measured after 4 hrs by RT-qPCR analysis; assay type: cell-based; outline: as §1
[19] = biological target: T2, Histone deacetylase 3 (Mus musculus); test: Inhibition of HDAC3 in LPS/IFNgamma-stimulated mouse RAW264.7 cells assessed as TNF-alpha gene expression at 1 uM pretreated for 16 hrs followed by LPS stimulation and measured after 4 hrs by RT-qPCR analysis; assay type: cell-based; outline: as §1
[20] = biological target: T2, Histone deacetylase 3 (Mus musculus); test: Inhibition of HDAC3 in LPS/IFNgamma-stimulated mouse RAW264.7 cells assessed as IL-10 gene expression at 1 uM pretreated for 16 hrs followed by LPS stimulation and measured after 4 hrs by RT-qPCR analysis; assay type: cell-based; outline: as §1

CC(Nc1ccccc1)c1ccc(C(=O)Nc2ccccc2N)cc1 (stereo not drawn)
Activity [1]: Active | Activity [2]: Active | Activity [3]: Non-Toxic | IC50 [4]: 2300 nM | Ratio IC50 [5]: 3.7 | Ratio IC50 [6]: 1.2 | IC50 [7]: 8500 nM | Activity [8]: Active | IC50 [9]: 7000 nM | Activity [10]: Active

Nc1ccccc1NC(=O)CCCCCC(=O)c1ccccc1
IC50 [4]: 1900 nM | IC50 [7]: 1200 nM | IC50 [9]: 3700 nM

Nc1ccccc1NC(=O)CCCCNC(=O)c1ccccc1
Activity [3]: Non-Toxic

Nc1ccccc1NC(=O)CCCCCNc1ccccc1
IC50 [4]: 1200 nM | IC50 [7]: 400 nM | IC50 [9]: 1300 nM

C[C@H](Nc1ccccc1)c1ccc(C(=O)Nc2ccccc2N)cc1
Activity [3]: Non-Toxic | IC50 [4]: 2400 nM | IC50 [7]: 11000 nM | IC50 [9]: 8300 nM

CN(Cc1ccc(C(=O)Nc2ccccc2N)cc1)c1ccccc1
IC50 [4]: 1000 nM | IC50 [7]: 2800 nM | IC50 [9]: 500 nM

Nc1ccccc1NC(=O)c1ccc(C(=O)Nc2ccccc2)cc1
IC50 [4]: 3000 nM | Ratio IC50 [5]: 5.3 | Ratio IC50 [6]: 3 | IC50 [7]: 16000 nM | IC50 [9]: 5400 nM

Nc1ccccc1NC(=O)c1ccc(CNC(=O)OCc2cccnc2)cc1 [ENTINOSTAT]
Activity [3]: Non-Toxic

Nc1ccccc1NC(=O)c1ccc(CNc2ccccc2)cc1
IC50 [4]: 1000 nM | IC50 [7]: 600 nM | IC50 [9]: 1400 nM

C[C@@H](Nc1ccccc1)c1ccc(C(=O)Nc2ccccc2N)cc1
Activity [11]: Active | Activity [12]: Active | Activity [13]: Active | Activity [14]: Active | Activity [3]: Non-Toxic | IC50 [4]: 1300 nM | Activity [15]: Active | IC50 [7]: 5000 nM | IC50 [9]: 4200 nM

Nc1cc(F)ccc1NC(=O)/C=C/c1cnn(C/C=C/c2ccccc2)c1
Activity [16]: inactive | Activity [17]: inactive | Activity [18]: inactive | Activity [19]: inactive | Activity [3]: Non-Toxic | Activity [20]: inactive
